Bioassay records deposited in PubChem by Johns Hopkins Ion Channel Center.
MrgX1 antag = human MrgX1 receptor antagonism, primary screen; MRGX1-HEK293 calcium flux, Fluo-4, BAM8-22 antagonism; stronger effect = lower value; Q96LB2; B-score at 10 µM; 310,000 tested, 1.3% active; AID 588676;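 active means calcium-response B-score plate-corrected more than 3 library SD below zero, starting fluorescence within 5 deviations, no agonist response on first addition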;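 further: peak minus trough fluorescence over baseline after final BAM8-22 challenge near maximal dose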
Target sequence (Q96LB2 whole entry, looked up): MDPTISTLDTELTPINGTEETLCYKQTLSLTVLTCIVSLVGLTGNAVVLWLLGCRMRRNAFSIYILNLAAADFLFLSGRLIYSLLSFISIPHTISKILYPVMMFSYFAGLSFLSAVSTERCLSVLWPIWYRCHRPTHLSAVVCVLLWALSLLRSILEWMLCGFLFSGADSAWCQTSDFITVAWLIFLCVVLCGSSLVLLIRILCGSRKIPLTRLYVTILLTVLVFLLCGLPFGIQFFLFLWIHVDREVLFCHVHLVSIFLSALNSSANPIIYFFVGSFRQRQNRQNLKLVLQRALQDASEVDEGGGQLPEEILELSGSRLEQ
RGS4 block = inhibitors of human RGS4; HEK293 M3R/RGS4 inducible, Fluo-4 calcium flux; stronger effect = higher value; triggered by carbachol at its EC20; P49798; B-score at 10 µM; 310,000 tested, 0.45% active;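 active means B-score, a plate-corrected calcium signal, over three deviations above library mean, with baseline fluorescence within five deviations of library mean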;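 further: RGS4 expression induced by doxycycline in cells with stable M3 receptor; B-score is computed from the integrated fluorescence ratio over baseline after carbachol; higher B-score means a larger calcium signal and so more RGS4 inhibition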
Target sequence (P49798 whole entry, looked up): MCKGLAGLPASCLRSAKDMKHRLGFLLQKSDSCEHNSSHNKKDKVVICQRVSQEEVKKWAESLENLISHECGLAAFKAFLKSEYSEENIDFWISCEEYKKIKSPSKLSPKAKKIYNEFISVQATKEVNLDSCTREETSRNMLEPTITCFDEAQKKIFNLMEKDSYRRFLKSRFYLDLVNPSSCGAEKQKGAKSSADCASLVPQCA
RGS4 act = RGS4 potentiation or activation; B-score at 10 µM; 310,000 tested, 0.92% active; AID 463111; HEK293 M3R/inducible RGS4, carbachol calcium flux Fluo4; stronger effect = lower value;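 active means B-score of the integrated calcium signal more than 4 SD below the library mean, with starting fluorescence not abnormally high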;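 further: negative B-score means reduced calcium response which marks RGS4 activation or potentiation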
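Material: M3R-expressing HEK293 line, RGS4 induced by doxycycline | Schedule: Overnight RGS4 induction, 30 min dye load 37 °C, 20 min compound RT | Measured by: Fluo4 fluorescence kinetic imaging of calcium | Read-out: Integrated calcium ratio converted to B score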
MrgX1 PAM = human MrgX1 positive allosteric modulation, primary screen | B-score at 10 µM | 310,000 tested, 0.63% active | MrgX1-HEK293, Fluo-4 calcium flux, FDSS; stronger effect = higher value | Q96LB2 | AID 588675;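 active means plate-corrected calcium response at least 3 library SD above typical, normal starting fluorescence, not activating the receptor alone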;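 further: compound read alongside a low EC10 to EC30 dose of BAM8-22 agonist; peak minus trough fluorescence over baseline measured at the second addition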
MrgX1 ag = human MrgX1 receptor agonism, primary screen; B-score at 10 µM; 310,000 tested, 0.44% active; MrgX1-HEK293 cells, Fluo-4 calcium fluorescence, agonist mode; stronger effect = higher value; Q96LB2;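 active means calcium response B-score plate-corrected fluorescence ratio at least 3 library SD, with starting fluorescence B-score inside 5 SD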
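times = overnight plating, then 30 min 37 °C plus 30 min room-temperature dye loading | assay system = stable human MrgX1 HEK293 cell line | input = fifteen thousand cells per well | signal = kinetic calcium dye fluorescence, Fluo-4 NW | dosing = compound delivered in addition one of three | read-out = B-scored fluorescence response ratio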
RGS4 act valid = confirmation of RGS4 activators; shares compounds with RGS4 act; HEK293 M3R/RGS4 inducible, carbachol calcium flux Fluo4; inhibition, % at 10 µM; 1,100 tested, 89% active; AID 602282;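 active means inhibition above 3 SD of the buffer control wells, cut at about 41% in these data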;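 further: signal is the integrated peak-minus-minimum Fluo4 fluorescence over baseline ratio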
M3R Ca counter = RGS4 activator counter-screen hit in non-induced cells | 1,100 tested, 82% active | shares compounds with RGS4 act | inhibition, % at 10 µM | AID 602283 | HEK293 M3R non-induced RGS4, Fluo4 calcium flux; after carbachol challenge at its EC90;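 active means inhibition exceeding 3 SD of buffer-only control wells, cut at about 26% in these data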;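 further: percent drop in integrated peak-minus-baseline over baseline Fluo4 ratio after carbachol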
The depositor's hits bear a star; i = inactive; / = no result given. In the library only some 3.5% were active in any assay of this set; here they are far more common.

SMILES | MrgX1 antag | RGS4 block | RGS4 act | MrgX1 PAM | MrgX1 ag | RGS4 act valid | M3R Ca counter
O=C(CSc1ncc(-c2ccccc2)n1C1CCCC1)N1CCc2ccccc21 | i | i | -7.7* | i | i | 54* | 84*
COc1ccc(CC(=O)Nc2sccc2C#N)cc1S(=O)(=O)N1CCOCC1 | i | i | i | i | i | / | /
COc1ccc(N2CCN(c3ncnc4scc(-c5ccccc5)c34)CC2)cc1 | i | i | -7.9* | i | i | 54* | 0
CCN(CC)CCNC(=O)c1ccc2c(=O)n(C3CCCC3)c(=S)[nH]c2c1 | i | i | -8.4* | i | i | 92* | 73*
CN(C)CCC#CC(O)(c1ccccc1)c1ccccc1 | i | i | -9.9* | i | i | 88* | 47*
CC(C)c1ccc(OCc2ccc(C(=O)N3CCCC3)o2)cc1 | i | i | -12* | i | i | 83* | 84*
O=C(NCc1ccc2c(c1)OCO2)c1ccc2c(c1)N(Cc1c(F)cccc1Cl)C(=O)CS2 | i | i | -7.7* | i | i | 93* | 60*
CCN(CC)CC#CC(O)(c1ccccc1)c1ccccc1 | i | i | -13* | i | i | 94* | 92*
COc1ccc(Br)cc1CN(C)C(=O)CNC(=O)c1ccc2ccccc2c1 | i | i | i | i | i | / | /
COc1cc(C=C2C(=O)OC(c3ccccc3)OC2=O)cc(Br)c1O (stereo not drawn) | i | i | i | i | i | / | /
CCC(C)NC(=O)Cn1cc(S(=O)(=O)N2CCN(c3ccccc3F)CC2)c2ccccc2c1=O (stereo not drawn) | i | i | i | i | i | / | /
O=C(Nc1ccc(N2CCN(c3ncccc3C(F)(F)F)CC2)nc1)c1cccs1 | i | i | -7.8* | i | i | 92* | 96*
Cc1scc(-c2n[nH]c(=S)n2Cc2ccccc2)c1C | i | i | -7.6* | i | i | 74* | 84*
OC(Cc1nc2ccccc2[nH]1)c1ccccc1Cl (stereo not drawn) | i | i | -8.2* | i | i | 0 | 0
COC(=O)c1cc(S(=O)(=O)NCC2CCN(CCc3ccc(OC)cc3)CC2)cn1C | i | i | i | i | i | / | /
O=C(NC1CCCCC1)N1CCSC1=Nc1ccccc1 | i | i | -8.2* | i | i | 80* | 43*
CCOC(=O)c1oc2ccc(CNCCO)c(Cl)c2c1C | i | i | i | i | i | / | /
COc1ccc(-n2c(SCC3OCCO3)nc3c(sc(=S)n3-c3ccccc3)c2=O)cc1OC | i | i | i | i | i | / | /
O=C(CNc1ccc(Cl)cc1)c1ccc(Br)cc1 | i | i | i | i | i | / | /
COc1ccccc1OCC(=O)Nc1cc(Cl)ccc1Oc1ccccc1 | i | i | -9.1* | i | i | 0 | 0
O=C(c1ccco1)N1CCN(c2nnc(-c3ccccc3)c3ccccc23)CC1 | i | i | i | i | i | / | /
Cc1nn(-c2ccccc2)c(C)c1NC(=O)COC(=O)c1ccc(O)cc1O | i | i | -10* | i | i | 52* | 0
C/C(=N\NC(=S)NCc1ccccc1)c1ccccc1 | i | i | i | i | i | / | /
CCCCn1c2ccc(F)cc2c2nnc(SCCN3CCCCC3)nc21 | / | i | -7.8* | / | / | 84* | 35*
Oc1ccc2ccccc2c1CN1CCN(c2ccccc2F)CC1 | / | i | i | / | / | / | /
SMILES | MrgX1 antag | RGS4 block | RGS4 act | MrgX1 PAM | MrgX1 ag | RGS4 act valid | M3R Ca counter
Cc1ccccc1Cn1cc(NC(=O)c2nc3ncccn3n2)cn1 | i | i | i | i | i | / | /
COc1ccccc1CC(=O)Nc1ccc(Cl)cc1C(=O)O | i | i | i | i | i | / | /
N=C1c2ccccc2CN1c1ccc(N2CCOCC2)c(S(=O)(=O)Nc2ccc(Cl)cc2)c1 | i | i | i | i | i | / | /
O=C(NC1CC1)c1ccc(CSCc2ccccc2Cl)o1 | i | i | i | i | i | / | /
CCN(CC)CCOC(=O)C1(c2ccccc2)CCCC1 | i | i | -9.1* | i | i | 94* | 93*
Cc1ccc(-c2nnc(N3CCCCC3)c3ccccc23)cc1 | i | i | i | i | i | / | /
Cc1ccc(C)c(N2CCN(C(=O)c3cc4c(C)nc5ccccc5c4o3)CC2)c1 | i | i | -8.5* | i | i | 89* | 68*
Cc1ccccc1OCc1n(CC(=O)OC2CC(C)CCC2C(C)C)c2ccccc2[n+]1C (stereo not drawn) | -7.2* | i | -13* | i | i | 92* | 91*
O=c1oc2ccccc2nc1/C=C(O)/C=C/c1ccc(F)cc1 | i | i | i | i | i | / | /
S=C(NCc1ccco1)N1CCN(C(c2ccccc2)c2ccccc2)CC1 | i | i | -9.8* | i | i | 66* | 0
COc1ccc([C@@H]2CC=C(C(=O)O)[C@H](c3ccccc3F)N2S(=O)(=O)c2ccc(C)cc2)cc1OC | i | / | / | i | i | / | /
CCn1nc(C)c(CN2CCCC(C(=O)c3cccc(OC(C)C)c3)C2)c1C (stereo not drawn) | i | i | i | i | i | / | /
Cc1ccc(S(=O)(=O)N2CCOCC2)cc1C(=O)NNC(=O)c1ccoc1C | i | i | i | i | i | / | /
CC(C)(C)N(Cc1ccccc1)C(=O)c1cc2ccccc2o1 | i | i | -7.6* | i | i | 91* | 93*
O=c1c2c(nc3n1CCCCC3)-c1ccccc1CC21CCCCC1 | i | i | -16* | i | i | 90* | 79*
O=C(CSc1nnc(CNC(=O)c2c(F)cccc2F)o1)NCCc1ccccc1 | i | i | i | i | i | / | /
